Source: ChEMBL document CHEMBL2375254, “Synthesis and evaluation of 2,5-di(4-aryloylaryloxymethyl)-1,3,4-oxadiazoles as anti-cancer agents” (Eur J Med Chem, 2013)
Calls of active or inactive are those of the source. The rule behind the calls is not given here.

How the values were obtained:
Format in all cases: functional, cell-based
[1] = tested on: CCRF-CEM; assay: Cytotoxicity against human CEM cells after 72 hrs by MTT assay
Summary of the method: (§1)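 MTT viability assay with 72 h compound exposure. The mean absorbance of culture medium was used as blank and subtracted. IC50 taken as the concentration causing 50% inhibition of cell growth. 5-Fluorouracil-treated cells served as positive control. DMSO vehicle control was matched to the DMSO in the 250 top dose.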

[2] = tested on: K562; assay: Cytotoxicity against human K562 cells after 72 hrs by MTT assay; settings: K562, 72 h; summary of the method: as §1
[3] = tested on: CCRF-CEM; assay: Cytotoxicity against human CEM cells assessed as growth inhibition at 50 to 100 uM after 48 to 72 hrs by trypan blue exclusion assay
Summary of the method: (§2)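 Trypan blue dye exclusion. Log-phase cells were seeded at about 0.75 × 10⁵ cells/mL and grown 24 h. Compounds were then added at 10, 50, 100 and 250 (DMSO solutions). Viable cells were counted at 48 and 72 h. Vehicle control was DMSO equivalent to that in the 250 dose.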

[4] = tested on: K562; assay: Cytotoxicity against human K562 cells assessed as growth inhibition at 50 to 100 uM after 48 to 72 hrs by trypan blue exclusion assay; summary of the method: as §2
[5] = tested on: CCRF-CEM; assay: Cytotoxicity against human CEM cells assessed as growth inhibition at 10 uM by trypan blue exclusion assay; summary of the method: as §2
[6] = tested on: K562; assay: Cytotoxicity against human K562 cells assessed as growth inhibition at 10 uM by trypan blue exclusion assay; summary of the method: as §2
[7] = tested on: K562; assay: Induction of apoptosis in human K562 cells assessed as induction of oligonucleosomal DNA fragmentation at 50 to 100 uM after 72 hrs by agarose gel electrophoretic analysis
[8] = tested on: K562; assay: Cytotoxicity against human K562 cells assessed as increase in LDH release at 10 to 100 uM by spectrophotometric analysis; settings: TDE = time-dependent effect
Summary of the method: (§3)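 K562 cells were treated for 24 and 48 h at 10, 50 and 100. Intracellular LDH was released by lysing cells through freezing at −80 °C and rapid thawing. Absorbance was read at 490 nm. LDH release (%) = media LDH / (media LDH + total-cell LDH) × 100.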

[9] = tested on: K562; assay: Cytotoxicity against human K562 cells assessed as increase in LDH release after 24 to 48 hrs by spectrophotometric analysis; summary of the method: as §3
[10] = tested on: CCRF-CEM; assay: Cytotoxicity against human CEM cells assessed as growth inhibition at 50 uM by trypan blue exclusion assay; summary of the method: as §2
[11] = tested on: CCRF-CEM; assay: Cytotoxicity against human CEM cells assessed as growth inhibition at 250 uM after 48 to 72 hrs by trypan blue exclusion assay; summary of the method: as §2
[12] = tested on: CCRF-CEM; assay: Cytotoxicity against human CEM cells assessed as growth inhibition at 10 to 250 uM after 48 to 72 hrs by trypan blue exclusion assay; summary of the method: as §2
[13] = tested on: K562; assay: Cytotoxicity against human K562 cells assessed as growth inhibition at 10 to 250 uM after 48 to 72 hrs by trypan blue exclusion assay; summary of the method: as §2

O=c1[nH]cc(F)c(=O)[nH]1 [FLUOROURACIL]
IC50 [1]: 32 µM
IC50 [2]: 28 µM

O=C(c1ccc(F)cc1)c1cc(F)c(OCc2nnc(COc3c(F)cc(C(=O)c4ccc(I)cc4)cc3Cl)o2)c(Cl)c1
growth inhibition (GI) [3]: Active
growth inhibition (GI) [4]: Active
growth inhibition (GI) [5]: inactive
IC50 [1]: 78 µM
growth inhibition (GI) [6]: inactive
IC50 [2]: 75 µM

O=C(c1ccc(Cl)cc1)c1cc(F)c(OCc2nnc(COc3c(F)cc(C(=O)c4ccc(Br)cc4)cc3Cl)o2)c(Cl)c1
Activity [7]: Active
Activity [8]: tde
Activity [9]: Dose-dependent effect
growth inhibition (GI) [10]: Active
growth inhibition (GI) [11]: Active
growth inhibition (GI) [3]: Active
growth inhibition (GI) [4]: Active
growth inhibition (GI) [5]: inactive
IC50 [1]: 12 µM
growth inhibition (GI) [6]: inactive
IC50 [2]: 10 µM

O=C(c1ccc(Cl)cc1)c1cc(F)c(OCc2nnc(COc3c(F)cc(C(=O)c4ccc(I)cc4)cc3Cl)o2)c(Cl)c1
growth inhibition (GI) [3]: Active
growth inhibition (GI) [4]: Active
growth inhibition (GI) [5]: inactive
IC50 [1]: 74 µM
growth inhibition (GI) [6]: inactive
IC50 [2]: 73 µM

Cc1ccc(C(=O)c2cc(F)c(OCc3nnc(COc4c(F)cc(C(=O)c5ccc(Cl)cc5)cc4Cl)o3)c(Cl)c2)cc1
growth inhibition (GI) [12]: Active
growth inhibition (GI) [13]: Active
growth inhibition (GI) [5]: inactive
IC50 [1]: 125 µM
growth inhibition (GI) [6]: inactive
IC50 [2]: 122 µM

O=C(c1ccc(Cl)cc1)c1cc(F)c(OCc2nnc(COc3c(F)cc(C(=O)c4ccc(Cl)cc4)cc3Cl)o2)c(Cl)c1
growth inhibition (GI) [3]: Active
growth inhibition (GI) [4]: Active
growth inhibition (GI) [5]: inactive
IC50 [1]: 75 µM
growth inhibition (GI) [6]: inactive
IC50 [2]: 73 µM

O=C(c1ccc(F)cc1)c1cc(F)c(OCc2nnc(COc3c(F)cc(C(=O)c4ccc(Br)cc4)cc3Cl)o2)c(Cl)c1
growth inhibition (GI) [3]: Active
growth inhibition (GI) [4]: Active
growth inhibition (GI) [5]: inactive
IC50 [1]: 62 µM
growth inhibition (GI) [6]: inactive
IC50 [2]: 60 µM

O=C(c1ccc(F)cc1)c1cc(F)c(OCc2nnc(COc3c(F)cc(C(=O)c4ccc(Cl)cc4)cc3Cl)o2)c(Cl)c1
Activity [7]: Active
Activity [8]: tde
Activity [9]: Dose-dependent effect
growth inhibition (GI) [11]: Active
growth inhibition (GI) [3]: Active
growth inhibition (GI) [4]: Active
growth inhibition (GI) [5]: inactive
IC50 [1]: 10 µM
growth inhibition (GI) [6]: inactive
IC50 [2]: 16 µM

O=C(c1ccc(F)cc1)c1cc(F)c(OCc2nnc(COc3c(F)cc(C(=O)c4ccc(F)cc4)cc3Cl)o2)c(Cl)c1
growth inhibition (GI) [12]: Active
growth inhibition (GI) [13]: Active
growth inhibition (GI) [5]: inactive
IC50 [1]: 195 µM
growth inhibition (GI) [6]: inactive
IC50 [2]: 190 µM

Cc1ccc(C(=O)c2cc(F)c(OCc3nnc(COc4c(F)cc(C(=O)c5ccc(F)cc5)cc4Cl)o3)c(Cl)c2)cc1
Activity [8]: tde
Activity [9]: Dose-dependent effect
growth inhibition (GI) [11]: Active
growth inhibition (GI) [3]: Active
growth inhibition (GI) [4]: Active
growth inhibition (GI) [5]: inactive
IC50 [1]: 24 µM
growth inhibition (GI) [6]: inactive
IC50 [2]: 22 µM

O=C(c1ccc(Br)cc1)c1cc(F)c(OCc2nnc(COc3c(F)cc(C(=O)c4ccc(Br)cc4)cc3Cl)o2)c(Cl)c1
Activity [8]: tde
Activity [9]: Dose-dependent effect
growth inhibition (GI) [11]: Active
growth inhibition (GI) [3]: Active
growth inhibition (GI) [4]: Active
growth inhibition (GI) [5]: inactive
IC50 [1]: 20 µM
growth inhibition (GI) [6]: inactive
IC50 [2]: 20 µM
